The source of these data is ChEMBL document CHEMBL5214961, “Novel Allosteric Inhibitor-Derived AKT Proteolysis Targeting Chimeras (PROTACs) Enable Potent and Selective AKT Degradation in KRAS/BRAF Mutant Cells” (J Med Chem, 2022).

Data set [1] addresses RAC-gamma serine/threonine-protein kinase (Homo sapiens, UniProt Q9Y243). The data set can be described thus: Inhibition of AKT3 (unknown origin) preincubated for 20 mins followed by [33P]-ATP addition measured after 120 mins by hotspot kinase assay.
The target in data set [2] is T1, RAC-alpha serine/threonine-protein kinase (Homo sapiens, UniProt P31749). Briefly: Inhibition of AKT1 (unknown origin) preincubated for 20 mins followed by [33P]-ATP addition measured after 120 mins by hotspot kinase assay.
Target sequence in this assay (P31749 whole entry): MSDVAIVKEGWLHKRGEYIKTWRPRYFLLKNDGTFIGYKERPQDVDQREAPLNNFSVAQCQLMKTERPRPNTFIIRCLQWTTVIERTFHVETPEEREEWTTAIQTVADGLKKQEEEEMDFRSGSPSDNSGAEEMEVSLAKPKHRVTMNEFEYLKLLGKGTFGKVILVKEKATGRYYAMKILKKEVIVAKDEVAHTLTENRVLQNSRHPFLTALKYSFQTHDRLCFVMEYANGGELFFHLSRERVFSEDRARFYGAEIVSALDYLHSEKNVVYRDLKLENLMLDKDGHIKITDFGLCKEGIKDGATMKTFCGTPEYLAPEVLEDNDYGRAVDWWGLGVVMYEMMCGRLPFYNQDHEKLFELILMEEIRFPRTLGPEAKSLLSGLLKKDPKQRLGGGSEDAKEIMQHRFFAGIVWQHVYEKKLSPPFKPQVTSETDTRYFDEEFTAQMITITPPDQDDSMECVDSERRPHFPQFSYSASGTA
The target of data set [3] is T2, RAC-beta serine/threonine-protein kinase (Homo sapiens, UniProt P31751). Briefly: Inhibition of AKT2 (unknown origin) preincubated for 20 mins followed by [33P]-ATP addition measured after 120 mins by hotspot kinase assay.
The test system of data set [4] is SW-620. The data set can be described thus: Antiproliferative activity against human SW620 cells harboring KRAS mutant assessed as inhibition of cell growth incubated for 5 days by IncuCyte live-cell imaging analysis. In kind it is functional, cell-based. As to conditions: SW-620, 120 h.
Another data set concerns PC-3. The data set can be described thus: Inhibition of colony formation in human PC-3 cells at 0.1 to 10 uM incubated for 2 weeks with media replacement for every 2 days by crystal violet staining based analysis. The data set is classed as functional, cell-based. Particulars: dose 0.1-10 µM. The procedure, abridged:
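PC3 cells kept 14 days with compound; compound-containing medium replenished every two days. Viable cells stained with 0.5% crystal violet.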

Data set [5] concerns the target von Hippel-Lindau disease tumor suppressor/RAC-alpha serine/threonine-protein kinase (Homo sapiens) (UniProt P31749+P40337). Briefly: Protac activity at VHL/AKT in human PC-3 cells assessed as reduction in total Akt level at 1 uM incubated for 24 hrs by Western blot analysis. In kind it is cell-based. Summed up: (§1)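 Cells grown in DMEM with 10% FBS at 37 °C, 5% CO2, then exposed to compound at 1 μM for 24 h. Lysates made in 2X urea/SDS sample buffer, run on 4–12% Bis-Tris gels, transferred to PVDF, probed for total AKT overnight at 4 °C; HRP/chemiluminescence detection with β-actin as loading control.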
In general terms: In western blotting, separated proteins are transferred to a membrane and probed.

In data set [6] the target is Proline-rich AKT1 substrate 1 (Homo sapiens) (UniProt Q96B36). The data set can be described thus: Inhibition of PRAS40 phosphorylation in human SW620 cells at 1 uM measured after 18 hrs by TMT-MS analysis. In kind it is cell-based.
The nature of data set [7]: Tmax in Swiss albino mouse at 75 mg/kg, ip administered as single dose and measured for 12 hrs by LC-MS/MS analysis. The data set is classed as ADME, organism-based. Particulars: in vivo. Summed up:
(§2)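 Single IP dose of 75 mg/kg to male Swiss albino mice (six dosed); compound as HCl salt in 5% v/v NMP, 5% v/v Solutol HS-15, 90% v/v normal saline. About 60 μL plasma taken from three mice at 0.5, 1, 2, 4, 8 and 12 h; LC-MS/MS quantitation (LLOQ 1.02 ng/mL); values are means of 3 mice.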

In data set [8] the target is T1, RAC-alpha serine/threonine-protein kinase. The data set can be described thus: Induction of AKT degradation in MS21-resistant human PANC-1 cells harboring […] mutant assessed as reduction in total AKT level at 1 uM incubated for 24 hrs by Western blot analysis. In kind it is cell-based. The procedure, abridged:
as §1
Target sequence in this assay (P31749 whole entry): as above

Data set [9] shares this target. The data set can be described thus: Induction of AKT degradation in human SW620 cells assessed as reduction in total AKT level at 1 uM measured after 18 hrs by TMT-MS analysis. In kind it is cell-based. Summed up:
(§3)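 SW620 cells treated at 1 μM for 18 h, two biological replicates per condition. Lysates in 8 M urea were reduced with DTT, alkylated with iodoacetamide, digested with trypsin, labeled with TMT, split into 22 fractions and analyzed by nanoLC-MS/MS on a Q-Exactive HF-X. Output is log2 fold change against p value.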
Target sequence in this assay (P31749 whole entry): as above

Data set [10] has the same target. The data set can be described thus: Induction of AKT degradation in MS-21 resistant human SW620 cells harboring KRAS-mutant assessed as reduction in total Akt level at 1 uM incubated for 24 hrs by Western blot analysis. In kind it is cell-based. The procedure, abridged: as §1
Target sequence in this assay (P31749 whole entry): as above
The target is the same in data set [11]. Briefly: Induction of AKT degradation in MS21-resistant human HT-29 cells harboring BRAF/PI3KA mutant assessed as reduction in total AKT level at 1 uM incubated for 24 hrs by Western blot analysis. The data set is classed as cell-based. The procedure, abridged:
as §1
Target sequence in this assay (P31749 whole entry): as above

Data set [12] has the same target. Briefly: Induction of AKT degradation in MS21-resistant human SW620 cells harboring KRAS/BRAF mutant assessed as reduction in total AKT level incubated for 24 hrs by Western blot analysis. The data set is classed as cell-based. The procedure, abridged:
(§4)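 Dose-response in DMEM/10% FBS culture: compound at the indicated concentrations, up to 10 μM, for 24 h. Total AKT read by western blot of urea/SDS lysates with β-actin loading control; in SW620 a DC50 was fitted from the concentration-response blot data.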
Target sequence in this assay (P31749 whole entry, looked up, stated change not applied): as the sequence (P31749 whole entry) above

For data set [13] the target is unchanged. Briefly: Induction of AKT degradation in MS21-resistant human COLO 205 cells harboring BRAF mutant assessed as reduction in total AKT level at 1 uM incubated for 24 hrs by Western blot analysis. The data set is classed as cell-based. Summed up:
as §1
Target sequence in this assay (P31749 whole entry): as above

Data set [14] deals with T2, RAC-beta serine/threonine-protein kinase. The data set can be described thus: Induction of AKT2 degradation in human SW620 cells at 0.01 to 10 uM incubated for 24 hrs by Western blot analysis. Particulars: dose 0.01-10 µM. In kind it is cell-based.
The target of data set [15] is T1, RAC-alpha serine/threonine-protein kinase. The data set can be described thus: Induction of AKT1 degradation in human SW620 cells at 0.01 to 10 uM incubated for 24 hrs by Western blot analysis. As to conditions: dose 0.01-10 µM. The data set is classed as cell-based.
For data set [16] the target is unchanged. The data set can be described thus: Induction of AKT degradation in MS21-resistant human SK-MEL-239 cells harboring BRAF mutant assessed as reduction in total AKT level at 1 uM incubated for 24 hrs by Western blot analysis. The data set is classed as cell-based. Summed up: as §1
The nature of data set [17]: Toxicity in Swiss albino mouse assessed as clinical signs at 75 mg/kg, ip administered as single dose and measured for 12 hrs. Particulars: in vivo. The data set is classed as organism-based. The procedure, abridged: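 Male Swiss albino mice given a single 75 mg/kg IP dose in 5% NMP/5% Solutol HS-15/90% saline; watched for clinical signs across a 12 h pharmacokinetic sampling period.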

Data set [18] deals with T1, RAC-alpha serine/threonine-protein kinase. Briefly: Induction of AKT degradation in MS21-resistant human PANC-1 cells harboring […] mutant assessed as reduction in total AKT level at 100 nM incubated for 24 hrs by Western blot analysis relative to control. The data set is classed as cell-based. On the set-up: scale not given: the % may be the effect or the level left. Summed up:
as §4

For data set [19] the target is unchanged. The data set can be described thus: Induction of AKT degradation in MS21-resistant human PANC-1 cells harboring […] mutant assessed as reduction in total AKT level incubated for 24 hrs by Western blot analysis. As to conditions: dose 0.01-10 µM, DDE = dose-dependent effect. In kind it is cell-based. The procedure, abridged:
as §4

The target is the same in data set [20]. Briefly: Induction of AKT degradation in MS-21 resistant human MIA PaCa-2 cells harboring KRAS-mutant assessed as reduction in total Akt level at 1 uM incubated for 24 hrs by Western blot analysis. In kind it is cell-based.
Data set [21] is described as follows: Cmax in Swiss albino mouse at 75 mg/kg, ip administered as single dose and measured for 12 hrs by LC-MS/MS analysis. Particulars: in vivo. The arrangement: dose 75 mg/kg, time 12 hrs, route ip. The data set is classed as ADME, organism-based. Summed up: as §2
In data set [22] the target is T1, RAC-alpha serine/threonine-protein kinase. Briefly: Induction of AKT degradation in MS21-resistant human SW620 cells harboring KRAS/BRAF mutant assessed as reduction in total AKT level at 1 uM by Western blot analysis. In kind it is cell-based. Particulars: time 1-24 hrs, TDE = time-dependent effect. Summed up: (§5)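 SW620 time course: cells given 1 μM compound, with lysates harvested at several time points up to 24 h. Total AKT probed by western blot with β-actin as loading control.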

Data set [23] has the same target. Briefly: Induction of AKT degradation in MS21-resistant human SW620 cells harboring KRAS/BRAF mutant assessed as reduction in total AKT level at 100 nM incubated for 24 hrs by Western blot analysis relative to control. In kind it is cell-based. The arrangement: scale not given: the % may be the effect or the level left. Summed up: as §4
Data set [24] concerns the target T2, RAC-beta serine/threonine-protein kinase. Briefly: Induction of AKT2 degradation in human SW620 cells assessed as reduction in total AKT level at 1 uM measured after 18 hrs by TMT-MS analysis. In kind it is cell-based. Summed up: as §3
The target in data set [25] is T1, RAC-alpha serine/threonine-protein kinase. Briefly: Induction of AKT degradation in MS21-resistant human SW620 cells harboring KRAS/BRAF mutant assessed as reduction in total AKT level at 1 uM measured after 12 hrs by Western blot analysis relative to control. The data set is classed as cell-based. The arrangement: scale not given: the % may be the effect or the level left. The procedure, abridged:
as §5

Data set [26] in a line: Plasma concentration in Swiss albino mouse at 75 mg/kg, ip administered as single dose and measured for 12 hrs by LC-MS/MS analysis. The data set is classed as ADME, organism-based. The procedure, abridged: as §2
The test system of data set [27] is SW-620. The data set can be described thus: Induction of apoptosis in human SW620 cells harboring KRAS mutant assessed as cell death at 5 uM measured upto 72 hrs. The data set is classed as functional, cell-based. The procedure, abridged:
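SW620 cells given 5 μM compound or DMSO; percent cell death followed with DRAQ7 at 0, 24, 36, 48 and 72 h. Standard errors taken from three independent experiments.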

pEC50, pIC50: −log10 of the molar value. Calls of active or inactive are those of the source. The rule behind the calls is not given here.

Chain of RAC-gamma serine/threonine-protein kinase (Q9Y243 whole entry): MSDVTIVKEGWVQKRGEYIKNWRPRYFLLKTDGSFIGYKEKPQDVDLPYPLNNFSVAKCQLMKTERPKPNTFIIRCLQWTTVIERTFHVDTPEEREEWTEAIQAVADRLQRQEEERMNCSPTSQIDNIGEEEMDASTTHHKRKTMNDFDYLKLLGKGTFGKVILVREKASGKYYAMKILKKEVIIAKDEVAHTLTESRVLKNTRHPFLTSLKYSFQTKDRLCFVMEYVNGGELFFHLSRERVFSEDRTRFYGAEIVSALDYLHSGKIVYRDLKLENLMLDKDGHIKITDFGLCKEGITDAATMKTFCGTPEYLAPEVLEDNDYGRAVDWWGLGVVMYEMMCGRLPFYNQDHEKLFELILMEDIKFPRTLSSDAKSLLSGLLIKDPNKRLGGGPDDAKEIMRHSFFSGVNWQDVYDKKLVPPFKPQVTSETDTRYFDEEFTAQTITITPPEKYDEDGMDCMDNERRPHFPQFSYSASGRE
T2 sequence (P31751 whole entry): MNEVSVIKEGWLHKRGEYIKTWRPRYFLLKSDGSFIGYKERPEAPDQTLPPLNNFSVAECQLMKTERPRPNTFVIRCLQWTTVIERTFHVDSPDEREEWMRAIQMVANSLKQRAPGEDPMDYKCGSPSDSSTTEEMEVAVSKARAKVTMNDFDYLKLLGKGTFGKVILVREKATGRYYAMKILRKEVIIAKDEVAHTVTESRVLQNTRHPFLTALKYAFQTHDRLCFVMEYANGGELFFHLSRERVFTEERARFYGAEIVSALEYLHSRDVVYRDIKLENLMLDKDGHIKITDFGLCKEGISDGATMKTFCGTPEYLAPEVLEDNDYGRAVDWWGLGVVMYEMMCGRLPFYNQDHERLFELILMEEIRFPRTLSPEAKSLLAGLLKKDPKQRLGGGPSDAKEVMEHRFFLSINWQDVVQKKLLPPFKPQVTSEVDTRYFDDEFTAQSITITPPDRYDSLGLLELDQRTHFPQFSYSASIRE
Chain of von Hippel-Lindau disease tumor suppressor/RAC-alpha serine/threonine-protein kinase (Homo sapiens) (P31749 whole entry, looked up): as the sequence (P31749 whole entry) above
Chain of von Hippel-Lindau disease tumor suppressor/RAC-alpha serine/threonine-protein kinase (Homo sapiens) (P40337 whole entry, looked up): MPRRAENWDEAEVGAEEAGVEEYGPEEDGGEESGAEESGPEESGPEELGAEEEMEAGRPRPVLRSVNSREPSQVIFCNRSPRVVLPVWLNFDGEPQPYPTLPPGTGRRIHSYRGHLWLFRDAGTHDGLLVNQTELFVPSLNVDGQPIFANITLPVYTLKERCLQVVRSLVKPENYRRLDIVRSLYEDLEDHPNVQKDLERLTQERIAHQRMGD

As usually defined, the pIC50 is the negative decadic logarithm of the IC50, by convention in mol/L. For `Cc1ncsc1-c1ccc([C@H](C)NC(=O)[C@H]2C[C@H](O)CN2C(=O)[C@@H](NC(=O)CCCCCCCCCCNC(=O)CCc2cccc(-c3ccc4nc(-c5cccnc5N)n(-c5ccc(C6(N)CCC6)cc5)c4n3)c2)C(C)(C)C)cc1`, the results for the pIC50 in [1], in data set [2] and in data set [3] were 6.39, 6.16 and 7.07, respectively.
Regarding `Cc1ncsc1-c1ccc([C@H](C)NC(=O)[C@H]2C[C@H](OCc3ccccc3)CN2C(=O)[C@@H](NC(=O)CCCCCCCCCCNC(=O)CCc2cccc(-c3ccc4nc(-c5cccnc5N)n(-c5ccc(C6(N)CCC6)cc5)c4n3)c2)C(C)(C)C)cc1`, the pIC50 was under 5.00 with SW-620 [4], 5.74 in data set [1], 5.92 in [2] and 6.25 in data set [3].
With `Cc1ncsc1-c1ccc(CNC(=O)[C@@H]2C[C@@H](O)CN2C(=O)[C@@H](NC(=O)CCCCCCCCC(=O)NCCc2cccc(-c3ccc4nc(-c5cccnc5N)n(-c5ccc(C6(N)CCC6)cc5)c4n3)c2)C(C)(C)C)cc1`, the inhibition result in the data set on PC-3 was “Active”. For the same compound, the result in data set [5] was Active.
What is called Tmax is the time from dosing to the highest level. One may read the GI50 as the concentration that inhibits growth by half. A word on the pEC50: it is −log10 of the EC50, conventionally taken in molar units. As a reminder, the Cmax is the highest concentration seen after dosing. As for `Cc1ncsc1-c1ccc([C@H](C)NC(=O)[C@@H]2C[C@@H](O)CN2C(=O)[C@@H](NC(=O)CCCCCCCCCCNC(=O)CCc2cccc(-c3ccc4nc(-c5cccnc5N)n(-c5ccc(C6(N)CCC6)cc5)c4n3)c2)C(C)(C)C)cc1`, the inhibition entry (in [6]; in the data set on PC-3) was “Active” throughout. Also, the Tmax in data set [7] was found to be 30 min. Moreover, the outcome in [8], in data set [9], in data set [10], in [11], in data set [13] and in data set [14] was Active. Further, the result (in data set [15]; in [16]; in data set [20]; in [24]; with SW-620 [27]) was Active. For the same compound, the GI50 with SW-620 [4] (time 5 day) amounted to 3100 nM. For the same compound, in [12], the pEC50 is 7.64. In addition, the Activity entry is “Non-Toxic” in [17]; 100% in data set [18]; “Dde” in [19]; “Tde” in [22]; 100% in data set [23]; 100% in data set [25]. The highest level in data set [21] (Cmax) was 1000 nM. Besides, the pIC50 in [1] is 6.26; in [2] it was 6.10; in [3], 7.05. Also, in data set [26], the concentration at 12 h is over 100 nM.
